Data from ChEMBL document CHEMBL4477205, “Discovery of New Chemical Entities for Old Targets: Insights on the Lead Optimization of Chromone-Based Monoamine Oxidase B (MAO-B) Inhibitors” (J Med Chem, 2016).
One block for each compound: values may come before it. The source made the active and inactive calls. No cut-off for these calls is given here.

What was measured:
SH-SY5Y [1] = test: Cytotoxicity against human SH-SY5Y cells assessed as cell viability at 10 uM after 24 hrs by MTT assay (reference value: […] +/- 11.7 %); assay type: functional; conditions: read-out: Activity
SH-SY5Y [2] = test: Cytotoxicity against human SH-SY5Y cells assessed as reduction in cell viability at 1 to 10 uM after 24 hrs by neutral red uptake assay; assay type: functional, cell-based
Summary of the method: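 SH-SY5Y cells grown to confluence over 3 days and exposed 24 h to compound at 1 and 10 μM in serum-free medium, with a 0.1% DMSO vehicle control. Neutral red 50 μg/mL added for 2 h at 37 °C. Dye extracted with ethanol/water (1:1) containing 5% acetic acid and read at 540 nm. Uptake expressed as % of control.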

SH-SY5Y [3] = test: Cytotoxicity against human SH-SY5Y cells assessed as reduction in cell viability at 1 uM after 24 hrs by MTT assay; assay type: functional, cell-based
[4] = target: T1, Amine oxidase [flavin-containing] B (Homo sapiens, UniProt P27338); test: biochemical; assay type: cell-based, BTI-TN-5B1-4
T1 sequence (P27338 whole entry): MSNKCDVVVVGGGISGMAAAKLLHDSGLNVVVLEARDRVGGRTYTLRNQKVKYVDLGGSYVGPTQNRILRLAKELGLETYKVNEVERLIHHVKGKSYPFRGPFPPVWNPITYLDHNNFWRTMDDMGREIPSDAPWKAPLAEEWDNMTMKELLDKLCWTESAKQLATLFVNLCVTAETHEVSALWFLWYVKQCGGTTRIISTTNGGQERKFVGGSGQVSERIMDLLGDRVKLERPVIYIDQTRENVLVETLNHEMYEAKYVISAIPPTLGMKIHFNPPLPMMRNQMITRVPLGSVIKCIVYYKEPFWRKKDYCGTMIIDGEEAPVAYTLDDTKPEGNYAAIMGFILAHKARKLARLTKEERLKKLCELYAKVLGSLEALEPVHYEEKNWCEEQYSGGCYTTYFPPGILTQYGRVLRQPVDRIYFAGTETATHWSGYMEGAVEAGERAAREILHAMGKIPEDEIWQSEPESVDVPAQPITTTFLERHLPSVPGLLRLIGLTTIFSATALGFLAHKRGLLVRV

[5] = target: T2, Amine oxidase [flavin-containing] A (Homo sapiens, UniProt P21397); test: Inhibition of human microsomal MAO-A expressed in recombinant baculovirus infected insect BTI-TN-5B1-4 cells assessed as reduction in H2O2 production using p-tyramine as substrate after 15 mins by fluorescence assay
T2 sequence (P21397 whole entry): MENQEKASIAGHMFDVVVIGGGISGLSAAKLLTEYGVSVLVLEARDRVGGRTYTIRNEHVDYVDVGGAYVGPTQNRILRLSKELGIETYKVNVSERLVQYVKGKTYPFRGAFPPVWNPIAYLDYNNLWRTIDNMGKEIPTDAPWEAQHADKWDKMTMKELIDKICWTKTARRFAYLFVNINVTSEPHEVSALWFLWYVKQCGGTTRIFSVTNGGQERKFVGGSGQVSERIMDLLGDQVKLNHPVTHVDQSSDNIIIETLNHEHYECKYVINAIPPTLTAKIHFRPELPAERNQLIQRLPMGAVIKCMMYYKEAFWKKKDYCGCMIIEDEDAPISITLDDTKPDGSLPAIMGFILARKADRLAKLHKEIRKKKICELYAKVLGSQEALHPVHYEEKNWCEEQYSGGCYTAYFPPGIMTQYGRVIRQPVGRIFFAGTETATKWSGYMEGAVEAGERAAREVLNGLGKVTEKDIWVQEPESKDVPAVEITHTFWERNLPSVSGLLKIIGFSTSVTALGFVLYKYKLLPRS

[6] = target: T2, Amine oxidase [flavin-containing] A; test: Inhibition of human microsomal MAO-A expressed in recombinant baculovirus infected insect BTI-TN-5B1-4 cells assessed as reduction in H2O2 production at 100 uM using p-tyramine as substrate after 15 mins by fluorescence assay
[7] = target: T1, Amine oxidase [flavin-containing] B; test: Reversible inhibition of human microsomal MAO-B expressed in recombinant baculovirus infected insect BTI-TN-5B1-4 cells assessed as increase in residual enzyme activity at 40 nM after 60 mins; conditions: bti-tn-5b1-4, 1 h, 0.04 µM
SH-SY5Y [8] = test: Cytotoxicity against human SH-SY5Y cells assessed as cell viability at 1 uM after 24 hrs by MTT assay (reference value: […] +/- 11.7 %); assay type: functional; conditions: read-out: Activity
[9] = target: T2, Amine oxidase [flavin-containing] A; test: Inhibition of human microsomal MAO-A expressed in recombinant baculovirus infected insect BTI-TN-5B1-4 cells assessed as reduction in H2O2 production at 10 uM using p-tyramine as substrate after 15 mins by fluorescence assay
Homo sapiens = species on record: Homo sapiens; test: Selectivity index, ratio of IC50 for human microsomal MAO-A expressed in recombinant baculovirus infected insect BTI-TN-5B1-4 cells to IC50 for human microsomal MAO-B expressed in recombinant baculovirus infected insect BTI-TN-5B1-4 cells

SMILES: Cc1ccc(NC(=O)c2coc3ccccc3c2=O)cc1C
viability at 10 µM (SH-SY5Y [1]): 74.5%
Activity (SH-SY5Y [2]): inactive
Activity (SH-SY5Y [3]): inactive

IC50 ([4]; bti-tn-5b1-4): Nd(Insoluble)
IC50 [5]: Nd(Insoluble)
SMILES: O=C(Nc1ccc(S)cc1)c1coc2ccccc2c1=O

INH [6]: Not Active
inhibition (INH) [7]: Active
SMILES: C[C@H](NCc1ccc(OCc2cccc(F)c2)cc1)C(N)=O [SAFINAMIDE]

SMILES: O=C(Nc1cccc(Cl)c1)c1coc2ccccc2c1=O
viability at 10 µM (SH-SY5Y [1]): 43.7%
viability at 1 µM (SH-SY5Y [8]): 64.3%
Activity (SH-SY5Y [2]): inactive

IC50 ([4]; bti-tn-5b1-4): Nd(Insoluble)
IC50 [5]: Nd(Insoluble)
SMILES: O=C(Nc1ccc(Cl)c(Cl)c1)c1coc2ccccc2c1=O

IC50 ([4]; read-out: IC50): 1380 nM
INH [9]: Not Active
SMILES: O=C(Nc1ccc(O)cc1)c1coc2ccccc2c1=O
Ratio IC50 (Homo sapiens): > 7.2

IC50 ([4]; bti-tn-5b1-4): Nd(Insoluble)
IC50 [5]: Nd(Insoluble)
SMILES: O=C(Nc1cc(Cl)c(Cl)c(Cl)c1)c1coc2ccccc2c1=O
